Laboratory results from ChEMBL document CHEMBL1142936, “Library synthesis and screening: 2,4-diphenylthiazoles and 2,4-diphenyloxazoles as potential novel prion disease therapeutics” (2007).

What was measured:
[1] = target: Major prion protein (Mus musculus) (UniProt P04925); test: Binding affinity at mouse PrPC at 40 uM by SPR assay
[2] = target: Major prion protein (Homo sapiens) (UniProt P04156); test: Binding affinity at human PrPC at 40 uM by SPR assay
[3] = Inhibition of PrPSc formation in mouse SMB cells at 2.5 uM after 5 days […] relative to control; format: functional; conditions: 120 h
In short: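 Scrapie-infected SMB mouse cells seeded at 3 × 10⁴ per well, attached 24 h, then exposed 5 days to compound. DMSO stocks were 400× final, diluted 20-fold into Hank's salt solution, then 20-fold into medium. Lysates were dot-blotted at about 30-40 µg protein, guanidine thiocyanate treated, and probed with anti-PrP 6H4 with ECL detection. PrP^Sc was expressed relative to untreated control, as the mean of triplicates with standard deviation.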

Sequence of Major prion protein (Mus musculus) (P04925 whole entry): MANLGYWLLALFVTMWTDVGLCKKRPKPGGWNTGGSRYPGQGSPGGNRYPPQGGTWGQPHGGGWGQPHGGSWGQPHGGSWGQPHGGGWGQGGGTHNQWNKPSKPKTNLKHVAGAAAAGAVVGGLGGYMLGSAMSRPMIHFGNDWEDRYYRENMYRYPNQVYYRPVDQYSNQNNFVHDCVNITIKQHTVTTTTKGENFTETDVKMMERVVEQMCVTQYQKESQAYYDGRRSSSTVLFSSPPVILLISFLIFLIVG

| Compound | RUmax [1] [%] | RUmax [2] [%] | inhibition at 2.5 µM [3] [%] |
| --- | --- | --- | --- |
| CC(C)(C)OC(=O)Nc1oc(-c2ccccc2)nc1-c1ccccc1 | 10.6 | 11.3 |  |
| COc1ccc(C(=O)Nc2oc(-c3ccccc3)nc2-c2ccccc2)cc1 | 0 | 0 |  |
| O=C(Nc1sc(-c2ccccc2)nc1-c1ccccc1)C(F)(F)F | 18.7 | 9.5 | 13.7 |
| O=C(Nc1oc(-c2ccccc2)nc1-c1ccccc1)c1ccco1 | 0 | 3.8 |  |
| O=C(Nc1oc(-c2ccccc2)nc1-c1ccccc1)c1cc2ccccc2s1 | 59.6 | 48 |  |
| O=C(Nc1sc(-c2ccccc2)nc1-c1ccccc1)c1nc2ccccc2s1 | 0 | 40.1 |  |
| Cc1ccc(C(=O)Nc2sc(-c3ccccc3)nc2-c2ccccc2)s1 | 0 | 19.8 |  |
| O=C(Nc1sc(-c2ccccc2)nc1-c1ccccc1)c1ccccc1C(F)(F)F | 0 | 0 |  |
| O=C(Nc1oc(-c2ccccc2)nc1-c1ccccc1)C1CC1 | 0 | 0 |  |
| O=C(Nc1oc(-c2ccccc2)nc1-c1ccccc1)c1cc2ccccc2o1 | 58 | 48.9 |  |
| O=C(Nc1sc(-c2ccccc2)nc1-c1ccccc1)c1cccnc1 | 0 | 0 |  |
| O=C(Nc1oc(-c2ccccc2)nc1-c1ccccc1)c1ccncc1 | 0 | 0 |  |
| O=C(Nc1sc(-c2ccccc2)nc1-c1ccccc1)C1CC1 | 0 | 0 |  |
| O=C(Nc1sc(-c2ccccc2)nc1-c1ccccc1)c1ccc([N+](=O)[O-])o1 | 0 | 0 |  |
| O=C(Nc1sc(-c2ccccc2)nc1-c1ccccc1)c1cc2ccccc2s1 | 0 | 21.1 |  |
| O=C(Nc1oc(-c2ccccc2)nc1-c1ccccc1)c1cccs1 | 37.4 | 27.5 |  |
| O=C(Nc1oc(-c2ccccc2)nc1-c1ccccc1)c1cccnc1 | 40 | 37.3 |  |
| CCCC(CCC)C(=O)Nc1sc(-c2ccccc2)nc1-c1ccccc1 | 0 | 0 |  |
| O=C(Nc1sc(-c2ccccc2)nc1-c1ccccc1)c1ccccc1 | 0 | 0 |  |
| O=C(Nc1sc(-c2ccccc2)nc1-c1ccccc1)c1cccc(C(F)(F)F)c1 | 0 | 65 |  |
| O=C(Nc1oc(-c2ccccc2)nc1-c1ccccc1)c1ccc([N+](=O)[O-])o1 | 0 | 0 |  |
| O=C(Nc1oc(-c2ccccc2)nc1-c1ccccc1)c1ccc(C(F)(F)F)cc1 | 0 | 0 |  |
| O=C(Nc1oc(-c2ccccc2)nc1-c1ccccc1)c1ccno1 | 21.7 | 18.3 |  |
| O=C(Nc1oc(-c2ccccc2)nc1-c1ccccc1)c1ccc(F)cc1 | 0 | 0 |  |
| O=C(Nc1sc(-c2ccccc2)nc1-c1ccccc1)c1ccncc1 | 8.5 | 5 |  |
| O=C(Nc1oc(-c2ccccc2)nc1-c1ccccc1)c1ccc2ccccc2n1 | 0 | 0 |  |
| O=C(Nc1sc(-c2ccccc2)nc1-c1ccccc1)c1ccco1 | 8.4 | 6.5 |  |
| O=C(Nc1sc(-c2ccccc2)nc1-c1ccccc1)c1ccno1 | 0 | 0 |  |
| O=C(Nc1oc(-c2ccccc2)nc1-c1ccccc1)C(F)(F)F | 22 | 13.7 | 35.1 |
| O=C(Nc1sc(-c2ccccc2)nc1-c1ccccc1)c1ccc(C(F)(F)F)cc1 | 0 | 0 |  |
